Experimental findings from ChEMBL document CHEMBL1123844, “Synthesis of new antiinflammatory steroidal 20-carboxamides: (20R)- and (20S)-21-(N-substituted amino)-11 beta,17,20-trihydroxy-3,21-dioxo-1,4- pregnadiene” (J Med Chem, 1987) are described below.

The species entered for series [1] is Rattus norvegicus. Briefly: Tested for inhibition of formation of granulation tissue around the cotton pellet treated with steroid and expressed as net dry weight. In kind it is functional. The gist of the method:
(§1)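 Male Sprague–Dawley rats (100–200 g). Before implantation, the right cotton pellet (35 ± 1 mg) received 2 mg steroid in acetone and the left pellet vehicle only; controls had two vehicle pellets. After 7 days, pellets with granulation tissue were dried at 60 °C for 48 h and weighed. Net dry weight, mean ± SEM, n=6; % inhibition vs vehicle group.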

Series [2] relates to Rattus norvegicus. Kind of series: Tested for topical antiinflammatory activity in the croton oil ear edema assay. In kind it is functional. Also on record: concentration or dose not given beside the values. The gist of the method: (§2)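 Male Sprague–Dawley rats (100–200 g), acclimated 1 week. Baseline ear thickness was measured. Steroid at 0.75 mg/ear went to both ears, then 30 min later 50 μL 5% croton oil in acetone. Thickness was remeasured at 5 h. Mean change ± SEM, n=5; % inhibition vs vehicle controls, Student's t test.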

The species named for series [3] is Rattus norvegicus. Briefly: Tested for inhibition of formation of granulation tissue around the cotton pellet treated with steroid. In kind it is functional. The arrangement: concentration or dose not given beside the values. The gist of the method:
as §1

Series [4] is filed under the species Rattus norvegicus. Kind of series: Tested for inhibition of formation of granulation tissue around the cotton pellet untreated with steroid. In kind it is functional. The arrangement: concentration or dose not given beside the values. The gist of the method:
as §1

The species entered for series [5] is Rattus norvegicus. Briefly: Compound was evaluated for antiinflammatory activity in granuloma bioassay and measured as body weight gain. In kind it is functional. An outline of the steps: (§3)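 Male Sprague–Dawley rats (100–200 g), acclimated 1 week under controlled lighting. Each rat got one cotton pellet (35 ± 1 mg) loaded with 2 mg steroid in acetone and one vehicle pellet; controls got two vehicle pellets. Rats were killed 7 days later. Readouts: thymus and adrenal weights, initial/final body weight, plasma corticosterone by 3H radioimmunoassay of cardiac blood. Mean ± SEM, n=6, Student's t test.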

Series [6] is filed under the species Rattus norvegicus. Briefly: Tested for inhibition of formation of granulation tissue around the cotton pellet untreated with steroid and expressed as net dry weight. Format: functional. The gist of the method: as §1
The subject of series [7] is Rattus norvegicus. Kind of series: Tested for topical antiinflammatory activity in the croton oil ear edema assay and was expressed as mean change in ear thickness of rats. Format: functional. An outline of the steps: as §2
The species named for series [8] is Rattus norvegicus. Kind of series: Compound was evaluated for antiinflammatory activity in granuloma bioassay and measured as plasma corticosterone weight. In kind it is functional, organism-based. The gist of the method:
as §3

The species entered for series [9] is Rattus norvegicus. Briefly: Evaluated for antiinflammatory activity in granuloma bioassay and expressed as relative adrenal weight. In kind it is functional. The gist of the method:
as §3

A short description of series [10]: Octanol- water partition coefficient was determined.
The species named for series [11] is Rattus norvegicus. Kind of series: Evaluated for antiinflammatory activity in granuloma bioassay and expressed as relative thymus weight. In kind it is functional. The gist of the method:
as §3

Turning to `CCNC(=O)[C@@H](O)[C@@]1(O)CC[C@H]2[C@@H]3CCC4=CC(=O)C=C[C@]4(C)[C@H]3[C@@H](O)C[C@@]21C`, the Net dry weight in the series filed under Rattus norvegicus [1] worked out at 59.9 mg; in the series filed under Rattus norvegicus [6] it was 83.1 mg. Moreover, the values for the Inhibition in the series on Rattus norvegicus [2], in the series filed under Rattus norvegicus [3] and in the series listed under Rattus norvegicus [4] were 33.8%, 23.1% and -4.9%, respectively. Moreover, the Body weight gain in the series filed under Rattus norvegicus [5] was 54.7 g. In addition, in the series on Rattus norvegicus [7], the Mean change worked out at 0.305 mm. The same compound had a Plasma corticosterone in the series listed under Rattus norvegicus [8] of 288 ng/mL.
For the compound `CCCNC(=O)[C@@H](O)[C@@]1(O)CC[C@H]2[C@@H]3CCC4=CC(=O)C=C[C@]4(C)[C@H]3[C@@H](O)C[C@@]21C`, the Net dry weight in the series listed under Rattus norvegicus [1] was determined as 33.4 mg; in the series listed under Rattus norvegicus [6] it was 48.3 mg. Also, the Inhibition worked out at 23.6% in the series on Rattus norvegicus [2], 57.1% in the series filed under Rattus norvegicus [3] and 39.1% in the series filed under Rattus norvegicus [4]. In the series filed under Rattus norvegicus [9], this compound came in with a Relative adrenal weight of 14 mg 100g-1. Further, in the series listed under Rattus norvegicus [5], the Body weight gain amounted to 56.7 g. The Mean change in the series with Rattus norvegicus [7] was found to be 0.353 mm. The compound also had a Plasma corticosterone in the series filed under Rattus norvegicus [8] of 164 ng/mL. This compound also came in with a Partition coefficient in series [10] of 16.3. In the series filed under Rattus norvegicus [11], the Relative thymus weight turned out to be 161.7 mg 100g-1.
Turning to `C[C@]12C=CC(=O)C=C1CC[C@@H]1[C@@H]2[C@@H](O)C[C@@]2(C)[C@H]1CC[C@]2(O)C(=O)CO` [PREDNISOLONE], the figures for the Net dry weight in the series listed under Rattus norvegicus [1] and in the series filed under Rattus norvegicus [6] were 30.7 mg and 58.2 mg, respectively. Further, the Inhibition with Rattus norvegicus [2] amounted to 68.6%; in the series listed under Rattus norvegicus [3], 60.6%; in the series listed under Rattus norvegicus [4] it was 26.6%. Moreover, the Relative adrenal weight in the series listed under Rattus norvegicus [9] is listed as 12.1 mg 100g-1. The compound also returned a Body weight gain in the series filed under Rattus norvegicus [5] of 55 g. In addition, the Mean change with Rattus norvegicus [7] was 0.145 mm. For the same compound, in the series listed under Rattus norvegicus [8], the Plasma corticosterone is 130 ng/mL. Also, the Partition coefficient in series [10] is on record as 30. The compound further returned a Relative thymus weight in the series listed under Rattus norvegicus [11] of 110.2 mg 100g-1.
On to `C[C@]12C=CC(=O)C=C1CC[C@@H]1[C@@H]2[C@@H](O)C[C@@]2(C)[C@H]1CC[C@]2(O)[C@H](O)C(=O)NCc1ccccc1`, for which the Net dry weight in the series listed under Rattus norvegicus [1] was 61.6 mg; in the series filed under Rattus norvegicus [6] it was 75.2 mg. The results for the Inhibition with Rattus norvegicus [2], in the series filed under Rattus norvegicus [3] and in the series listed under Rattus norvegicus [4] were 21.9%, 20.9% and 5.2%, respectively. Moreover, in the series listed under Rattus norvegicus [9], the Relative adrenal weight stood at 11.8 mg 100g-1. This compound also gave a Body weight gain in the series filed under Rattus norvegicus [5] of 55.7 g. Besides, in the series with Rattus norvegicus [7], the Mean change was 0.361 mm. The Plasma corticosterone in the series listed under Rattus norvegicus [8] worked out at 298 ng/mL. The Partition coefficient in series [10] is recorded as 30. In the series listed under Rattus norvegicus [11], this compound displayed a Relative thymus weight of 264.2 mg 100g-1.
`CNC(=O)[C@H](O)[C@@]1(O)CC[C@H]2[C@@H]3CCC4=CC(=O)C=C[C@]4(C)[C@H]3[C@@H](O)C[C@@]21C`: the Net dry weight in the series filed under Rattus norvegicus [1] is reported as 18.9 mg; in the series filed under Rattus norvegicus [6], 40.8 mg. The values for the Inhibition in the series on Rattus norvegicus [2], in the series filed under Rattus norvegicus [3] and in the series filed under Rattus norvegicus [4] were 33.5%, 75.5% and 48.6%, respectively. In the series listed under Rattus norvegicus [9], this compound showed a Relative adrenal weight of 14 mg 100g-1. In addition, in the series filed under Rattus norvegicus [5], the Body weight gain was found to be 46 g. In addition, the Mean change with Rattus norvegicus [7] stood at 0.307 mm. The compound further gave a Plasma corticosterone in the series filed under Rattus norvegicus [8] of 321 ng/mL. For the same compound, in series [10], the Partition coefficient was determined as 10. This compound also showed a Relative thymus weight in the series filed under Rattus norvegicus [11] of 116.4 mg 100g-1.
Take `CCNC(=O)[C@H](O)[C@@]1(O)CC[C@H]2[C@@H]3CCC4=CC(=O)C=C[C@]4(C)[C@H]3[C@@H](O)C[C@@]21C`: the figures for the Net dry weight in the series filed under Rattus norvegicus [1] and in the series filed under Rattus norvegicus [6] were 36.4 mg and 58.1 mg, respectively. Also, the values for the Inhibition with Rattus norvegicus [2], in the series filed under Rattus norvegicus [3] and in the series listed under Rattus norvegicus [4] were 34.6%, 53.3% and 26.7%, respectively. The compound also gave a Body weight gain in the series listed under Rattus norvegicus [5] of 45.7 g. Moreover, in the series with Rattus norvegicus [7], the Mean change amounted to 0.302 mm. Further, the Plasma corticosterone in the series listed under Rattus norvegicus [8] is 280 ng/mL.
Regarding `CCCNC(=O)[C@H](O)[C@@]1(O)CC[C@H]2[C@@H]3CCC4=CC(=O)C=C[C@]4(C)[C@H]3[C@@H](O)C[C@@]21C`, the Net dry weight in the series filed under Rattus norvegicus [1] came out at 23.9 mg; in the series listed under Rattus norvegicus [6], 46.6 mg. The Inhibition came out at 31.9% in the series with Rattus norvegicus [2], 69.3% in the series listed under Rattus norvegicus [3] and 41.2% in the series filed under Rattus norvegicus [4]. Besides, the Relative adrenal weight in the series filed under Rattus norvegicus [9] stood at 13.1 mg 100g-1. The Body weight gain in the series filed under Rattus norvegicus [5] is 30.2 g. In the series on Rattus norvegicus [7], the Mean change stood at 0.311 mm. In the series filed under Rattus norvegicus [8], this compound registered a Plasma corticosterone of 236 ng/mL. This compound also displayed a Partition coefficient in [10] of 26.7. Further, the Relative thymus weight in the series listed under Rattus norvegicus [11] is 88.5 mg 100g-1.
For `CNC(=O)[C@@H](O)[C@@]1(O)CC[C@H]2[C@@H]3CCC4=CC(=O)C=C[C@]4(C)[C@H]3[C@@H](O)C[C@@]21C`, the figures for the Net dry weight in the series filed under Rattus norvegicus [1] and in the series listed under Rattus norvegicus [6] were 61.6 mg and 82.8 mg, respectively. Besides, the Inhibition is recorded as 24.5% in the series on Rattus norvegicus [2], 21.1% in the series filed under Rattus norvegicus [3] and -4.5% in the series listed under Rattus norvegicus [4]. The compound further showed a Relative adrenal weight in the series filed under Rattus norvegicus [9] of 16.7 mg 100g-1. This compound showed a Body weight gain in the series listed under Rattus norvegicus [5] of 55 g. In addition, the Mean change in the series on Rattus norvegicus [7] was 0.349 mm. This compound also returned a Plasma corticosterone in the series listed under Rattus norvegicus [8] of 291 ng/mL. The Partition coefficient in series [10] is given as 8.6. The compound also returned a Relative thymus weight in the series filed under Rattus norvegicus [11] of 247 mg 100g-1.
As to `C[C@]12C=CC(=O)C=C1CC[C@@H]1[C@@H]2[C@@H](O)C[C@@]2(C)[C@H]1CC[C@]2(O)[C@@H](O)C(=O)NCc1ccccc1`, the Net dry weight is listed as 24 mg in the series filed under Rattus norvegicus [1] and 48.4 mg in the series filed under Rattus norvegicus [6]. Moreover, the Inhibition in the series with Rattus norvegicus [2] stood at 42.6%; in the series filed under Rattus norvegicus [3], 69.3%; in the series listed under Rattus norvegicus [4], 38.9%. The Relative adrenal weight in the series filed under Rattus norvegicus [9] came to 12.4 mg 100g-1. This compound came in with a Body weight gain in the series filed under Rattus norvegicus [5] of 42 g. The compound also registered a Mean change in the series on Rattus norvegicus [7] of 0.265 mm. In the series filed under Rattus norvegicus [8], this compound came in with a Plasma corticosterone of 101 ng/mL. The compound also registered a Partition coefficient in series [10] of 32.5. This compound also returned a Relative thymus weight in the series listed under Rattus norvegicus [11] of 167.1 mg 100g-1.

By Inhibition is commonly meant the drop in the measured response relative to a control, in per cent.
